The test system of assay [1] is Rattus norvegicus. The experiment in a line: Mean maximum percent lowering of glucose at a single dose of 10 mg/kg, subcutaneously using rat oral glucose tolerance test. The assay is classed as functional. As to conditions: route subcutaneous. In short, it runs like this: (§1)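 Rats given a single 10 mg/kg sc dose, calculated as free base. Blood glucose is compared with controls at each time point by unpaired Student's t-test; a significant lowering at any point (95% confidence) counts as active. Each rat's maximum percent lowering from the matched control mean is averaged to give the mean maximum percent lowering.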

Assay [2] concerns Rattus norvegicus. The experiment in a line: Mean maximum percent lowering of glucose was determined at a single dose of 10 mg/kg, subcutaneously using rat oral glucose tolerance test; IA = inactive. The assay is classed as functional, organism-based. The arrangement: dose 10 mg/kg. In short, it runs like this: as §1
Assay [3] is filed under the species Rattus norvegicus. The experiment in a line: Effective dose to produce a 30% maximum decrease of glucose from control. The assay is classed as functional. A digest of the protocol:
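Rats, subcutaneous dosing at 10, 5 and 2.5 mg/kg, calculated as free base. For each rat, the maximum percent lowering of blood glucose from the control group mean at the matched time point is taken. The dose giving a 30% decrease, with its 95% CI, comes from regression of mean maximum percent decrease versus log dose (mg/kg).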

Calls of active or inactive are those of the source. The rule behind the calls is not given here.

In turn, `CC(C)C(=N)/N=C(/Nc1ccccc1)N1CCOCC1` had a Lowering with Rattus norvegicus [1] of 34%. As for `CC(=N/S(C)(=O)=O)/N=C(/Nc1ccccc1)N1CCOCC1`, the IA result with Rattus norvegicus [2] is “inactive”.

In the assay filed under Rattus norvegicus [3], `CC(C)/C(=N\C(=N\c1ccccc1)N1CCOCC1)N(C)C` displayed an ED30 of 4.3 mg/kg. For the same compound, the Lowering in the assay on Rattus norvegicus [1] was 43%. Take `CN(C)/C(=N/C(=N/c1ccccc1)N1CCOCC1)C(C)(C)C`: the ED30 in the assay listed under Rattus norvegicus [3] came out at 9.6 mg/kg. In the assay with Rattus norvegicus [1], this compound yielded a Lowering of 40%. With `CC(=O)N/C(C)=N/C(=N/c1ccccc1)N1CCOCC1`, the Lowering in the assay on Rattus norvegicus [1] came to 22%. Still for that read-out and setting: the figure for `C/N=C(\N=C(\Nc1ccccc1)N1CCCC1)C(C)C` is 43%. For `C/C(=N\C(=N\c1ccccc1)N1CCOCC1)N1CCN(C)CC1`, the IA entry with Rattus norvegicus [2] was “inactive”. For `CCOC(=O)C/N=C(C)\N=C(\Nc1ccccc1)N1CCOCC1`, in the assay on Rattus norvegicus [2], the IA result was “inactive”. As for `C/C(=N\C(=N\c1ccccc1)N1CCOCC1)N1CCCCC1`, in the assay filed under Rattus norvegicus [3], the ED30 was found to be 5.3 mg/kg. This compound also returned a Lowering in the assay with Rattus norvegicus [1] of 46%. Consider `C/C(=N\C(=N\c1ccccc1)N1CCOCC1)N(C)C`, for which the ED30 in the assay listed under Rattus norvegicus [3] came out at 6.7 mg/kg. The Lowering in the assay on Rattus norvegicus [1] worked out at 38%.

On to `C/N=C(\N=C(\Nc1ccc(F)cc1)N1CCOCC1)C(C)C`, for which the Lowering in the assay on Rattus norvegicus [1] is 42%. As for `CN(C)/C(=N/C(=N/c1ccccc1)N1CCOCC1)c1ccccc1`, the Lowering in the assay with Rattus norvegicus [1] amounted to 25%. Take `C/C(=N\C(=N\c1ccccc1)N1CCOCC1)N(Cc1ccccc1)c1ccccc1`: the Lowering in the assay on Rattus norvegicus [1] is 17%. Still for that read-out and setting: in the case of `CN/C(=N/C(=N/c1ccccc1OC)N1CCOCC1)C(C)C` it was 21%; in that of `CC(=N/CCO)/N=C(/Nc1ccccc1)N1CCOCC1`, 15%. Turning to `CC/N=C(C)\N=C(\Nc1ccccc1)N1CCOCC1`, in the assay filed under Rattus norvegicus [3], the ED30 turned out to be 4.6 mg/kg. In the assay with Rattus norvegicus [1], this compound displayed a Lowering of 48%.

The compound `CC(=N)/N=C(/Nc1ccccc1)N1CCOCC1` returned a Lowering with Rattus norvegicus [1] of 21%. The compound `CCC(=N/C)/N=C(/Nc1ccccc1)N1CCOCC1` registered a Lowering with Rattus norvegicus [1] of 42%. The same measure, in the same setting: the figure for `C/C(=N\C(=N\c1ccccc1)N1CCOCC1)N1CCOCC1` is 24%. In the assay listed under Rattus norvegicus [3], `CCC/N=C(C)\N=C(\Nc1ccccc1)N1CCOCC1` showed an ED30 of 0.97 mg/kg. Moreover, the Lowering in the assay on Rattus norvegicus [1] amounted to 56%. With `CCCCCC/C(=N\C(=N\c1ccccc1)N1CCOCC1)N(C)C`, the Lowering in the assay with Rattus norvegicus [1] turned out to be 31%.

Regarding `CN(C)/C(CC(C)(C)C)=N/C(=N/c1ccccc1)N1CCOCC1`, the ED30 in the assay filed under Rattus norvegicus [3] is 5.9 mg/kg. This compound also displayed a Lowering with Rattus norvegicus [1] of 37%. For `CC(=N/Cc1ccccc1)/N=C(/Nc1ccccc1)N1CCOCC1`, the ED30 in the assay listed under Rattus norvegicus [3] is 4.3 mg/kg. Further, the Lowering in the assay on Rattus norvegicus [1] is recorded as 50%. `CC/C(=N\C(=N\c1ccccc1)N1CCOCC1)N(C)C`: the ED30 in the assay filed under Rattus norvegicus [3] was found to be 5.3 mg/kg. Also, the Lowering in the assay with Rattus norvegicus [1] was found to be 43%. Take `CC(=N/C(C)C)/N=C(/Nc1ccccc1)N1CCOCC1`: the ED30 in the assay listed under Rattus norvegicus [3] was determined as 3.9 mg/kg. For the same compound, the Lowering in the assay on Rattus norvegicus [1] was 42%. `CC(C)/N=C(\N=C(\Nc1ccccc1)N1CCOCC1)C(C)C` yielded a Lowering with Rattus norvegicus [1] of 23%. In the assay filed under Rattus norvegicus [3], `CN1CCC/C1=N\C(=N\c1ccccc1)N1CCOCC1` [LINOGLIRIDE] displayed an ED30 of 6.1 mg/kg. This compound gave a Lowering in the assay on Rattus norvegicus [1] of 34%. In the assay listed under Rattus norvegicus [3], `C/N=C(\N=C(\Nc1ccccc1)N1CCOCC1)C(C)C` came in with an ED30 of 1.5 mg/kg. Moreover, the Lowering in the assay on Rattus norvegicus [1] is given as 52%. With `C/N=C(C)\N=C(\Nc1ccccc1)N1CCOCC1`, in the assay filed under Rattus norvegicus [3], the ED30 came to 2.6 mg/kg. This compound displayed a Lowering in the assay on Rattus norvegicus [1] of 45%. In the case of `CC/N=C(\N=C(\Nc1ccccc1)N1CCOCC1)C(C)C`, the Lowering with Rattus norvegicus [1] worked out at 26%. Regarding `C/C(=N\C(=N\c1ccccc1)N1CCOCC1)N(C)c1ccccc1`, the Lowering in the assay on Rattus norvegicus [1] is on record as 20%.

`CCC/N=C(\N=C(\Nc1ccccc1)N1CCOCC1)C(C)C` gave a Lowering in the assay on Rattus norvegicus [1] of 31%. In the assay on Rattus norvegicus [1], `CN(C)/C=N/C(=N/c1ccccc1)N1CCOCC1` registered a Lowering of 22%.

As for `CN(C)/C(Cc1ccccc1)=N/C(=N/c1ccccc1)N1CCOCC1`, in the assay on Rattus norvegicus [1], the Lowering is reported as 27%. `CC(=N/C(C)(C)C)/N=C(/Nc1ccccc1)N1CCOCC1` had an ED30 in the assay listed under Rattus norvegicus [3] of 4.2 mg/kg. Further, the Lowering with Rattus norvegicus [1] was 45%. Regarding `CN(C)/C(=N/C(=N/c1ccccc1)N1CCOCC1)C1CCCCC1`, the Lowering with Rattus norvegicus [1] stood at 27%. Compound `CCCCN(C)/C(C)=N/C(=N/c1ccccc1)N1CCOCC1` showed an ED30 in the assay filed under Rattus norvegicus [3] of 7.6 mg/kg. Moreover, the Lowering in the assay on Rattus norvegicus [1] worked out at 33%.

Regarding `CC(=N/c1ccccc1)/N=C(/Nc1ccccc1)N1CCOCC1`, the Lowering in the assay on Rattus norvegicus [1] was 26%.
